{
  "source": "ChEMBL document CHEMBL4312027",
  "about": "“Synthesis, characterization, and biological activity of a triphenylphosphonium-containing imidazolium salt against select bladder cancer cell lines” (Eur J Med Chem, 2020)",
  "key": {"RT-112 [1]": {"tested_on": "RT-112", "test": "Mito-toxicity in mitochondria isolated from human RT112 cells assessed as increase in cytochrome C release at 100 uM incubated for 1 hr and measured after 1 to 4 hrs incubation in preservative buffer by Western blot analysis", "type": "functional"}, "RT-112 [2]": {"tested_on": "RT-112", "test": "Induction of mitochondrial membrane depolarization in human RT112 cells at 100 uM incubated for 1 hr and measured after 2 hrs recovery time by JC-1 staining based confocal microscopy", "type": "functional, cell-based", "in_short": "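RT112 cells plated on glass-bottom dishes and incubated overnight. They were treated for 45 min, then JC-1 (final 10 μg/mL) was added to the medium for a further 15 min. Live cells were imaged by confocal microscopy (ex 485 nm; em 530 and 590 nm) every 15 min for 6 h. Red polarized versus green depolarized mitochondria were scored, with CCCP as positive control.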"}},
  "note": "Active and inactive are the calls of the source. No cut-off for these calls is given here.",
  "data": [
    {"smiles": "N#CC(C#N)=NNc1cccc(Cl)c1", "values": [
      {"measurement": "Activity", "setting": "RT-112 [1]", "value": "Active"},
      {"measurement": "Activity", "setting": "RT-112 [2]", "value": "Active"}
    ]}
  ]
}
